Source: ChEMBL document CHEMBL3576764, “α-Ketoamino acid ester derivatives as promising MAO inhibitors” (Bioorg Med Chem Lett, 2014)

Experiments:
[1] = molecular target: T1, Amine oxidase [flavin-containing] A (Rattus norvegicus, UniProt P21396); assay: Inhibition of MAO-A in rat liver mitochondria using serotonin as substrate preincubated with enzyme for 60 mins prior to substrate addition
T1 sequence (P21396 whole entry): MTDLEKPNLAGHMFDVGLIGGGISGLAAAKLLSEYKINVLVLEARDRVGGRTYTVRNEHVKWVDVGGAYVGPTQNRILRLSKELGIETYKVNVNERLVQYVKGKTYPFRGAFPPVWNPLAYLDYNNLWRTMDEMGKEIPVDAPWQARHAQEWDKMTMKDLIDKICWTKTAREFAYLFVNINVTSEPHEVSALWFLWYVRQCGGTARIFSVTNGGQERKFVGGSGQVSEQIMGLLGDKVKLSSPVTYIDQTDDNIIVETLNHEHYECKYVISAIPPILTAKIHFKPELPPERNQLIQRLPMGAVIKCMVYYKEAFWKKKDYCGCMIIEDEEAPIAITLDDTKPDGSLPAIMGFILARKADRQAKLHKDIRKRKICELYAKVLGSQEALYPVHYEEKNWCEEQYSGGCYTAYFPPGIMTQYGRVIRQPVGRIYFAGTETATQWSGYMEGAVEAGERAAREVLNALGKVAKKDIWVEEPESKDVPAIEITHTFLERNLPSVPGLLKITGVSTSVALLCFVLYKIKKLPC

[2] = molecular target: T2, Amine oxidase [flavin-containing] B (Bos taurus, UniProt P56560); assay: Inhibition of MAO-B in bovine brain mitochondria using benzylamine as substrate
T2 sequence (P56560 whole entry): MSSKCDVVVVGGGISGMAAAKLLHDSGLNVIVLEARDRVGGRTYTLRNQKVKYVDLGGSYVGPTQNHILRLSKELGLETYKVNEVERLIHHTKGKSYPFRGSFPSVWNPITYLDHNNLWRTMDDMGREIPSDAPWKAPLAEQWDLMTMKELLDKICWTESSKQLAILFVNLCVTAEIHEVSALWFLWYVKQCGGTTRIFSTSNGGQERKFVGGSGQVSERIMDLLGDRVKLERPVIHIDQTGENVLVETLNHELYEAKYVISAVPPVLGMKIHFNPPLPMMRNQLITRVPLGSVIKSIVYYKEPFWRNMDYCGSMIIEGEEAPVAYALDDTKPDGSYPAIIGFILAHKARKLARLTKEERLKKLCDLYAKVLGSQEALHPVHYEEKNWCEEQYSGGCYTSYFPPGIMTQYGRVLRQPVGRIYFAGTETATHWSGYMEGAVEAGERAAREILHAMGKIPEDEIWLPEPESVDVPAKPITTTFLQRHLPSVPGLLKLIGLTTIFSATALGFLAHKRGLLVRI

[3] = Selectivity index, ratio of IC50 for MAO-B in bovine brain mitochondria to IC50 for MAO-A in rat liver mitochondria
Summary of the method: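 Enzyme source was mitochondria: rat liver for MAO-A, and bovine brain for MAO-B. Compounds were preincubated 60 min with enzyme before substrate was added: serotonin for MAO-A, benzylamine for MAO-B. Clorgyline served as the irreversible, time-dependent reference. Values are reported as IC50, and the selectivity index was derived from the MAO-A and MAO-B IC50s.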

Mus musculus [4] = assay: Toxicity in mouse up to dosed through parenteral route; settings: in vivo
Mus musculus [5] = assay: Toxicity in mouse assessed as mortality up to 250 mg/kg, po; type: organism-based; settings: in vivo
Summary of the method: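 Acute oral toxicity study in male mice, with oral dosing up to 250 mg/kg and mortality recorded.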

Question: What does the source list for `COC(=O)C[C@H](NC(=O)c1ccc(NC(=O)C(=O)c2ccccc2NC(C)=O)cc1)C(=O)OC`?
Answer: IC50 [1]: 0.06 µM; IC50 [2]: 790 µM; Selectivity Index [3]: 13200

Question: Which Activity (Mus musculus [4]) does the source give for `COC(=O)[C@H](C)NC(=O)c1ccc(NC(=O)C(=O)c2ccccc2NC(C)=O)cc1` here?
Answer: Non-toxic

Question: And the IC50 [1]?
Answer: 0.036 µM

Question: And the Activity (Mus musculus [5])?
Answer: Non-toxic

Question: And the IC50 [2]?
Answer: 730 µM

Question: What about the Selectivity Index [3] of the same compound?
Answer: 20300

Question: What does the source list for `COC(=O)[C@@H](NC(=O)c1ccc(NC(=O)C(=O)c2ccccc2NC(C)=O)cc1)C(C)C`?
Answer: Activity (Mus musculus [4]): Non-toxic; IC50 [1]: 0.0028 µM; Activity (Mus musculus [5]): Non-toxic; IC50 [2]: 430 µM; Selectivity Index [3]: 154000

Question: With `COC(=O)CCNC(=O)C(=O)c1ccccc1NC(C)=O` as the compound, how does the Activity (Mus musculus [4]) read?
Answer: Non-toxic

Question: And the IC50 [1]?
Answer: 0.033 µM

Question: And the Activity (Mus musculus [5])?
Answer: Non-toxic

Question: And the IC50 [2]?
Answer: 990 µM

Question: And the Selectivity Index [3]?
Answer: 30000

Question: With `COC(=O)CCCNC(=O)C(=O)c1ccccc1NC(C)=O` as the compound, how does the IC50 [1] read?
Answer: 0.062 µM

Question: And the IC50 [2]?
Answer: 950 µM

Question: What about the Selectivity Index [3] of the same compound?
Answer: 15300

Question: For `CCOC(=O)c1ccc(NC(=O)C(=O)c2ccccc2NC(C)=O)cc1`, which IC50 [1] is on record?
Answer: 0.083 µM

Question: What about the IC50 [2] of the same compound?
Answer: 990 µM

Question: And the Selectivity Index [3]?
Answer: 11900

Question: Which IC50 [1] does the source give for `COC(=O)CCCCCNC(=O)C(=O)c1ccccc1NC(C)=O` here?
Answer: 0.068 µM

Question: And the IC50 [2]?
Answer: 590 µM

Question: What about the Selectivity Index [3] of the same compound?
Answer: 8670

Question: For `COC(=O)CCNC(=O)c1ccc(NC(=O)C(=O)c2ccccc2NC(C)=O)cc1`, which Activity (Mus musculus [4]) is on record?
Answer: Non-toxic

Question: What about the IC50 [1] of the same compound?
Answer: 0.018 µM

Question: What about the Activity (Mus musculus [5]) of the same compound?
Answer: Non-toxic

Question: What about the IC50 [2] of the same compound?
Answer: 530 µM

Question: And the Selectivity Index [3]?
Answer: 29400

Question: Which IC50 [1] does the source give for `COC(=O)C(C)(C)NC(=O)c1ccc(NC(=O)C(=O)c2ccccc2NC(C)=O)cc1` here?
Answer: 0.043 µM

Question: What about the IC50 [2] of the same compound?
Answer: 360 µM

Question: And the Selectivity Index [3]?
Answer: 8370

Question: Which IC50 [1] does the source give for `COC(=O)C1(NC(=O)c2ccc(NC(=O)C(=O)c3ccccc3NC(C)=O)cc2)CCCC1` here?
Answer: 0.048 µM

Question: What about the IC50 [2] of the same compound?
Answer: 380 µM

Question: And the Selectivity Index [3]?
Answer: 7910

Question: Which results are given for `COC(=O)CCCNC(=O)c1ccc(NC(=O)C(=O)c2ccccc2NC(C)=O)cc1`?
Answer: IC50 [1]: 0.049 µM; IC50 [2]: 590 µM; Selectivity Index [3]: 12000

Question: What does the source list for `COC(=O)[C@H](CC(C)C)NC(=O)C(=O)c1ccccc1NC(C)=O`?
Answer: IC50 [1]: 0.072 µM; IC50 [2]: 480 µM; Selectivity Index [3]: 6660

Question: Which IC50 [1] does the source give for `COC(=O)CCCCCNC(=O)c1ccc(NC(=O)C(=O)c2ccccc2NC(C)=O)cc1` here?
Answer: 0.093 µM

Question: What about the IC50 [2] of the same compound?
Answer: 780 µM

Question: And the Selectivity Index [3]?
Answer: 8380

Question: What does the source list for `CC(=O)N1C(=O)C(=O)c2ccccc21`?
Answer: IC50 [1]: 0.056 µM; IC50 [2]: 380 µM; Selectivity Index [3]: 6780

Question: What does the source list for `COC(=O)[C@H](Cc1ccccc1)NC(=O)c1ccc(NC(=O)C(=O)c2ccccc2NC(C)=O)cc1`?
Answer: IC50 [1]: 0.036 µM; IC50 [2]: 280 µM; Selectivity Index [3]: 7770

Question: For `COC(=O)C[C@H](NC(=O)C(=O)c1ccccc1NC(C)=O)C(=O)OC`, which IC50 [1] is on record?
Answer: 0.058 µM

Question: What about the IC50 [2] of the same compound?
Answer: 460 µM

Question: And the Selectivity Index [3]?
Answer: 7930
